How the values were obtained:
[1] = system: KG-1; experiment: Induction of apoptosis in human KG1 cells at 1.0 uM […] by acridine orange staining; assay type: functional
[2] = system: MDA-MB-231; experiment: Induction of apoptosis in human MDA-MB-231 cells at 2.0 uM after 96 hrs by acridine orange staining; assay type: functional
In short: (§1)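 KG-1, HL-60R (24 h) or MDA-MB-231 (96 h) cells in 5% FBS medium attached overnight, then were treated with analogue in Me2SO or vehicle (final 0.1% Me2SO). Apoptotic cells were scored by acridine orange staining on at least three replicates. Tested concentrations were 0.1–5.0 μM, plus 25 μM for KG-1.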

[3] = Induction of apoptosis in human HL60R cells at 1.0 uM after 24 hrs by acridine orange staining; assay type: functional; in short: as §1
[4] = Antiproliferative activity against human KG1 AML cells after 48 hrs by MTT assay; assay type: functional, cell-based; details: in the assay text read “by hemocytometer cell counting” for “by MTT assay”
In short: (§2)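 KG-1 cells in 5% FBS medium attached overnight, then treated 48 h with analogue in Me2SO or Me2SO alone (final 0.1%). Cells were harvested and counted by hemocytometer in triplicate wells. Highest concentration evaluated was 5 μM.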

[5] = system: KG-1; experiment: Induction of apoptosis in human KG1 cells after 48 hrs by acridine orange staining; assay type: functional, cell-based; details: KG-1, 48 h
[6] = system: MDA-MB-231; experiment: Antiproliferative activity against human MDA-MB-231 cells after 72 hrs by MTT assay; assay type: functional, cell-based; details: MDA-MB-231, 72 h
In short: (§3)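 Cells attached for 24 h, then exposed 72 h to analogue in Me2SO or Me2SO alone (final Me2SO 0.1%), with media and compound renewed after 48 h. Viable cells were measured by MTS tetrazolium reduction in three replicates. Top concentration tested per compound was 2.5, 5, 10, 20 or 100 μM.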

[7] = Antiproliferative activity against human KG1 AML cells at 5 uM after 48 hrs by MTT assay; assay type: functional; details: in the assay text read “by hemocytometer cell counting” for “by MTT assay”; in short: as §2
[8] = system: MDA-MB-231; experiment: Induction of apoptosis in human MDA-MB-231 cells at 1.0 uM after 96 hrs by acridine orange staining; assay type: functional; in short: as §1
[9] = system: KG-1; experiment: Induction of apoptosis in human KG1 cells at 5.0 uM […] by acridine orange staining; assay type: functional
[10] = system: DU-145; experiment: Antiproliferative activity against human DU145 cells after 72 hrs by MTT assay; assay type: functional, cell-based; details: DU-145, 72 h; in short: as §3
[11] = Antiproliferative activity against human H292 cells after 72 hrs by MTT assay; assay type: functional, cell-based; details: NCI-H292, 72 h; in short: as §3
[12] = biological target: T1, Nuclear receptor subfamily 0 group B member 2 (Homo sapiens, UniProt Q15466); experiment: Displacement of [5,5'-3H2]AHPN from human recombinant GST-SHP by liquid scintillation counting relative to 3-Cl-AHPC
T1 sequence (Q15466 whole entry): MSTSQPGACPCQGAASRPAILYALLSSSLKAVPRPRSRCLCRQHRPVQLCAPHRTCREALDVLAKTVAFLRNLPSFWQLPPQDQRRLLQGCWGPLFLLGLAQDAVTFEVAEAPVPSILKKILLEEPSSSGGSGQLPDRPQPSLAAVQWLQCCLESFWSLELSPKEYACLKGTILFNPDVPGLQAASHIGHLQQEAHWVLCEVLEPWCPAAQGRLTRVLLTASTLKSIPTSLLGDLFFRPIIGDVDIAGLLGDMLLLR
In short: (§4)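 Recombinant GST–human SHP was bound to glutathione–Sepharose beads and incubated 2 h with 5 nM [5,5′-3H2]AHPN with or without competitor (1.0, 5.0 or 50 μM). Beads were washed twice and counted. Displacement was expressed relative to 50 μM 3-Cl-AHPC set as 100%.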

[13] = biological target: T2, Tyrosine-protein phosphatase non-receptor type 11 (Homo sapiens, UniProt Q06124); experiment: Inhibition of SHP2 overexpressed in human KG1 cells; assay type: cell-based, KG-1
T2 sequence (Q06124 whole entry): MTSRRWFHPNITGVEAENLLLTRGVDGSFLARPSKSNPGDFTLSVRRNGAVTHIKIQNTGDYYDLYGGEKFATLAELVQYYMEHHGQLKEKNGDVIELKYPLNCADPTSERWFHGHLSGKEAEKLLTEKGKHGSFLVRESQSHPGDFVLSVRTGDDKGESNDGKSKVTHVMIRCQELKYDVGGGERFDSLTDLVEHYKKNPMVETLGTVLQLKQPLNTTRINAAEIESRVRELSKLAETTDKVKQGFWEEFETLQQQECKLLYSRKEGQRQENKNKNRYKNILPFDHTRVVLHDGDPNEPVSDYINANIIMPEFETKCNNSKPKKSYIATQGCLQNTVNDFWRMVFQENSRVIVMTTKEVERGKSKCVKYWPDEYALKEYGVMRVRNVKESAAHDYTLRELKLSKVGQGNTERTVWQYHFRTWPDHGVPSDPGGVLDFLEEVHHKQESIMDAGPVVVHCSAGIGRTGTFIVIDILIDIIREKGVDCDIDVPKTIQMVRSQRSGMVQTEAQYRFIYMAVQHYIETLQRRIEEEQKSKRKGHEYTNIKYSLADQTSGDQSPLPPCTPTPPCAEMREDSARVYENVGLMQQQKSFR
In short: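 Shp-2 PTP activity was measured as hydrolysis of the fluorogenic substrate 6,8-difluoro-4-methylumbelliferyl phosphate in the presence of analogue in Me2SO or Me2SO alone (final concentration 5%).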

[14] = Antiproliferative activity against human H292 cells at 2.5 uM after 72 hrs by MTT assay; assay type: functional; details: NCI-H292, 72 h; in short: as §3
[15] = system: MDA-MB-231; experiment: Antiproliferative activity against human MDA-MB-231 cells at 2.5 uM after 72 hrs by MTT assay; assay type: functional; details: MDA-MB-231, 72 h; in short: as §3
[16] = system: DU-145; experiment: Antiproliferative activity against human DU145 cells at 2.5 uM after 72 hrs by MTT assay; assay type: functional; details: DU-145, 72 h; in short: as §3
[17] = Induction of apoptosis in human HL60R cells at 0.1 uM after 24 hrs by acridine orange staining; assay type: functional; in short: as §1
[18] = system: DU-145; experiment: Antiproliferative activity against human DU145 cells at 5 uM after 72 hrs by MTT assay; assay type: functional; details: DU-145, 72 h; in short: as §3
[19] = system: KG-1; experiment: Induction of apoptosis in human KG1 cells at 25 uM […] by acridine orange staining; assay type: functional
[20] = biological target: T3, Nuclear receptor subfamily 0 group B member 2 (Homo sapiens) (UniProt Q15466); experiment: Displacement of [5,5'-3H2]AHPN from human recombinant GST-SHP at 50 uM by liquid scintillation counting relative to 3-Cl-AHPC; in short: as §4
T3 sequence (whole entry): T1 sequence (Q15466 whole entry)

[21] = system: MDA-MB-231; experiment: Antiproliferative activity against human MDA-MB-231 cells at 5 uM after 72 hrs by MTT assay; assay type: functional; details: MDA-MB-231, 72 h; in short: as §3
[22] = Antiproliferative activity against human H292 cells at 5 uM after 72 hrs by MTT assay; assay type: functional; details: NCI-H292, 72 h; in short: as §3
[23] = system: DU-145; experiment: Antiproliferative activity against human DU145 cells at 20 uM after 72 hrs by MTT assay; assay type: functional; details: DU-145, 72 h; in short: as §3
[24] = system: MDA-MB-231; experiment: Antiproliferative activity against human MDA-MB-231 cells at 20 uM after 72 hrs by MTT assay; assay type: functional; details: MDA-MB-231, 72 h; in short: as §3
[25] = Antiproliferative activity against human H292 cells at 20 uM after 72 hrs by MTT assay; assay type: functional; details: NCI-H292, 72 h; in short: as §3
[26] = Growth inhibition of human HL60R cells at 0.1 uM after 24 hrs by hemocytometer; assay type: functional; details: read-out: GI
In short: (§5)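 HL-60R cells in medium with 5% FBS attached overnight, then received analogue in Me2SO or vehicle (final Me2SO 0.1%) for 24 h. Cells were harvested and counted in triplicate wells with a hemocytometer.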

[27] = Growth inhibition of HMVE cells after 72 hrs by alamar blue method; assay type: cell-based; details: Homo sapiens
[28] = Growth inhibition of human HL60R cells at 1.0 uM after 24 hrs by hemocytometer; assay type: functional; details: read-out: GI; in short: as §5
[29] = Growth inhibition of HMVE cells at 0.5 uM after 72 hrs by alamar blue method; assay type: cell-based; details: human, HMVE cells; read-out: GI

IC50 [5] [µM]	IC50 [6] [µM]	IC50 [10] [µM]	IC50 [12] [µM]	IC50 [13] [µM]	Structure (SMILES)	Activity [1] [%]	Activity [2] [%]	Activity [3] [%]	IC50 [4] [µM]	Activity [7] [%]	Activity [8] [%]	Activity [9] [%]	IC50 [11] [µM]	Activity [17] [%]	also measured
4.2	0.95	0.48	2.5	2.1	O=C(O)/C=C/c1ccc(-c2ccc(O)c(C34CC5CC(CC(C5)C3)C4)c2)c(Cl)c1	30	43	94	1.4	67	31	55	0.4	51	inhibition at 2.5 µM [14]: 92%; inhibition at 2.5 µM [15]: 63%; inhibition at 2.5 µM [16]: 85%
13.5	> 5	> 5	0.5	2.27	CC12CC3CC(C)(C1)CC(c1cc(-c4ccc(/C=C/C(=O)O)cc4Cl)ccc1O)(C3)C2	0	–	–	> 5	0	–	0	3.6	–	inhibition at 5 µM [18]: 23%; Activity [19]: 83%; Activity [20]: 103%; inhibition at 5 µM [21]: 7%; inhibition at 5 µM [22]: 66%
–	> 20	> 20	–	10.2	CC1(c2cc(-c3ccc(/C=C/C(=O)O)cc3Cl)ccc2O)SCCCS1	5	–	–	> 5	0	–	5	> 20	–	inhibition at 20 µM [23]: 8%; inhibition at 20 µM [24]: 13%; inhibition at 20 µM [25]: 6%
–	–	–	–	–	O=C(O)c1ccc2cc(-c3cccc(C45CC6CC(CC(C6)C4)C5)c3)ccc2c1	–	7	2	–	–	2	–	–	2	inhibition of growth at 0.1 µM [26]: 4%; IC50 [27]: > 0.5 µM; inhibition of growth at 1 µM [28]: 8%; inhibition at 72 h, 0.5 µM [29]: 36%

Reference: ChEMBL document CHEMBL1140080, “Adamantyl-substituted retinoid-derived molecules that interact with the orphan nuclear receptor small heterodimer partner: effects of replacing the 1-adamantyl or hydroxyl group on inhibition of cancer cell growth, induction of cancer cell apoptosis, and inhibition of SRC homology 2 …” (J Med Chem, 2008)
